Experimental data: ChEMBL document CHEMBL2034960, “Bryonolic acid transcriptional control of anti-inflammatory and antioxidant genes in macrophages in vitro and in vivo” (J Nat Prod, 2012)
pIC50: −log10 of the molar value. The source made the active and inactive calls. The rule behind the calls is not given here.

Tests used:
RAW264.7 [1] = experiment: Antioxidant activity in LPS-stimulated mouse RAW264.7 cells assessed as induction of HO-1 […] expression after 24 hrs by immunoblot analysis; format: functional, cell-based
RAW264.7 [2] = experiment: Antiinflammatory activity in mouse RAW264.7 cells assessed as inhibition of LPS-induced iNOS protein expression at 50 to 100 uM by immunoblot analysis; format: functional, cell-based; settings: TDE = time-dependent effect
RAW264.7 [3] = experiment: Antioxidant activity in LPS-stimulated mouse RAW264.7 cells assessed as induction of HO-1 mRNA expression at 100 uM after 4 hrs by RT-PCR analysis relative to control; format: functional
RAW264.7 [4] = experiment: Antiinflammatory activity in mouse RAW264.7 cells assessed as inhibition of LPS-induced nitric oxide production at 50 to 100 uM after 24 hrs by Griess method; format: functional; design: scale not given: the % may be the effect or the level left
RAW264.7 [5] = experiment: Antioxidant activity in LPS-stimulated mouse RAW264.7 cells assessed as induction of HO-1 protein expression at 100 uM after 24 hrs by immunoblot analysis; format: functional, cell-based
RAW264.7 [6] = experiment: Antioxidant activity in mouse RAW264.7 cells assessed as induction of HO1 expression at 100 uM after 6 hrs by immunoblot analysis; format: functional, cell-based
[7] = molecular target: T1, Nuclear factor erythroid 2-related factor 2 (Mus musculus) (UniProt Q60795); experiment: Induction of Nrf2-mediated GR mRNA expression in mouse RAW264.7 cells at 100 uM after 20 hrs by quantitative RT-PCR analysis relative to control; format: cell-based
T1 sequence (whole entry): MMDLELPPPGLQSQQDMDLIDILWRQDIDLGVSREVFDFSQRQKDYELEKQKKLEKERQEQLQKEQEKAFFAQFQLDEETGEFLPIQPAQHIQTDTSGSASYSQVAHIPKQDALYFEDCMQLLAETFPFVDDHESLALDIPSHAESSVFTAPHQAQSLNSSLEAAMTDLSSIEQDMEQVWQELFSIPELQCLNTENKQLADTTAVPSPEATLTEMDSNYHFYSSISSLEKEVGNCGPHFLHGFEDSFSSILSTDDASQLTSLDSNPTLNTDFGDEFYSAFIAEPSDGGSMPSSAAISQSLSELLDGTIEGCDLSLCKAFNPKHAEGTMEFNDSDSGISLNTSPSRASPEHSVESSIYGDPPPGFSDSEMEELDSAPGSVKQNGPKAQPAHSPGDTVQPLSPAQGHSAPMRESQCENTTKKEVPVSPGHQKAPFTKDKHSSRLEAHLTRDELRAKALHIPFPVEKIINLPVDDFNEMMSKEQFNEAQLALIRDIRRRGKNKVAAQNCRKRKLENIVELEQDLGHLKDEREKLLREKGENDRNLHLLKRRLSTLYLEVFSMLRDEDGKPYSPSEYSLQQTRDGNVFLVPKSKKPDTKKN

RAW264.7 [8] = experiment: Antiinflammatory activity in mouse RAW264.7 cells assessed as inhibition of LPS-induced iNOS protein expression at 100 uM after 4 hrs by immunoblot analysis
[9] = molecular target: T1, Nuclear factor erythroid 2-related factor 2 (Mus musculus); experiment: Induction of Nrf2-mediated HO1 […] expression in C57BL/6 mouse primary peritoneal macrophages after 48 hrs by immunoblot analysis
[10] = molecular target: T1, Nuclear factor erythroid 2-related factor 2 (Mus musculus); experiment: Induction of Nrf2-mediated GR mRNA expression in mouse RAW264.7 cells at 100 uM after 24 hrs by quantitative RT-PCR analysis relative to control; format: cell-based
[11] = molecular target: T1, Nuclear factor erythroid 2-related factor 2 (Mus musculus); experiment: Induction of Nrf2-mediated CAT mRNA expression in mouse RAW264.7 cells at 100 uM after 4 to 24 hrs by quantitative RT-PCR analysis relative to control; format: cell-based
RAW264.7 [12] = experiment: Antiinflammatory activity in mouse RAW264.7 cells assessed as inhibition of LPS-induced nitric oxide production after 24 hrs by Griess method; format: functional, cell-based; settings: RAW264.7, 24 h
[13] = molecular target: T1, Nuclear factor erythroid 2-related factor 2 (Mus musculus); experiment: Induction of Nrf2-mediated HO1 mRNA expression in mouse RAW264.7 cells at 100 uM after 24 hrs by quantitative RT-PCR analysis relative to control; format: cell-based
RAW264.7 [14] = experiment: Antioxidant activity in LPS-stimulated mouse RAW264.7 cells assessed as induction of HO-1 mRNA expression at 100 uM after 20 hrs by RT-PCR analysis relative to control; format: functional
Mus musculus [15] = experiment: Induction of HO1 […] expression in Nrf2-knock out C57BL/6 mouse liver at 500 mg/kg, ip measured after 8 hrs by immunoblot analysis
[16] = molecular target: T1, Nuclear factor erythroid 2-related factor 2 (Mus musculus); experiment: Induction of Nrf2-mediated CAT mRNA expression in mouse RAW264.7 cells at 100 uM after 16 hrs by quantitative RT-PCR analysis relative to control; format: cell-based
[17] = molecular target: T1, Nuclear factor erythroid 2-related factor 2 (Mus musculus); experiment: Induction of Nrf2-mediated CAT mRNA expression in mouse RAW264.7 cells at 100 uM after 20 hrs by quantitative RT-PCR analysis relative to control; format: cell-based
RAW264.7 [18] = experiment: Antiinflammatory activity in mouse RAW264.7 cells assessed as inhibition of LPS-induced iNOS protein expression after 24 hrs by immunoblot analysis; format: functional, cell-based
RAW264.7 [19] = experiment: Cytotoxicity against mouse RAW264.7 cells at 1000 uM after 24 hrs by MTT assay; format: cell-based; settings: raw264.7, 24 h
Mus musculus [20] = experiment: Induction of HO1 […] expression in Nrf2-wild type C57BL/6 mouse liver at 500 mg/kg, ip measured after 8 hrs by immunoblot analysis
RAW264.7 [21] = experiment: Antioxidant activity in mouse RAW264.7 cells assessed as induction of HO1 expression at 100 uM after 72 hrs by immunoblot analysis; format: functional, cell-based
RAW264.7 [22] = experiment: Antioxidant activity in mouse RAW264.7 cells assessed as induction of HO1 expression at 100 uM after 48 hrs by immunoblot analysis; format: functional, cell-based
RAW264.7 [23] = experiment: Antiinflammatory activity in mouse RAW264.7 cells assessed as inhibition of LPS-induced iNOS protein expression at 100 uM after 24 hrs by immunoblot analysis; format: functional, cell-based
[24] = molecular target: T1, Nuclear factor erythroid 2-related factor 2 (Mus musculus); experiment: Induction of nuclear translocation of Nrf2 in mouse RAW264.7 cells assessed as decrease in cytoplasmic fraction at 100 uM after 1 hr; format: cell-based
Procedure, shortened: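 RAW 264.7 macrophages treated with 50 or 100 μM compound for various times (1–4 h window examined). Cytoplasmic and nuclear fractions were separated and probed for Nrf2 by immunoblot. Translocation was scored as loss of cytoplasmic Nrf2 and nuclear accumulation relative to DMSO control.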

RAW264.7 [25] = experiment: Antioxidant activity in LPS-stimulated mouse RAW264.7 cells assessed as induction of HO-1 mRNA expression at 100 uM after 24 hrs by RT-PCR analysis; format: functional, cell-based

- fold change (FC) [7]: 1.5
- Activity [9]: Dose-dependent effect
- Activity [10]: inactive
- Activity [11]: Active
- pIC50 (RAW264.7 [12]): 4.27
- Activity [13]: Active
- fold change (FC) [16]: 1.7
- fold change (FC) [17]: 3.5
- Activity [24]: Active
SMILES: CC1(C)[C@@H](O)CC[C@]2(C)C3=C(CC[C@@H]12)[C@@]1(C)CC[C@@]2(C)CC[C@@](C)(C(=O)O)C[C@H]2[C@]1(C)CC3 [BRYONOLIC ACID]
- Activity (RAW264.7 [1]): Dose-dependent effect
- Activity (RAW264.7 [2]): tde
- fold change (FC) (RAW264.7 [3]): 4.1
- Activity (RAW264.7 [4]): 72%
- Activity (RAW264.7 [5]): Active
- Activity (RAW264.7 [6]): Active
- Activity (RAW264.7 [8]): Active
- fold change (FC) (RAW264.7 [14]): 11.3
- Activity (Mus musculus [15]): inactive
- Activity (RAW264.7 [18]): Dose-dependent effect
- Activity (RAW264.7 [19]): Toxic
- Activity (Mus musculus [20]): Active
- Activity (RAW264.7 [21]): inactive
- Activity (RAW264.7 [22]): Active
- Activity (RAW264.7 [23]): Active
- Activity (RAW264.7 [25]): Active
